The source of these data is ChEMBL document CHEMBL2157924, “Cyclobutane derivatives as novel nonpeptidic small molecule agonists of glucagon-like peptide-1 receptor” (J Med Chem, 2012).

Experiment [1] addresses Glucagon receptor (Homo sapiens) (UniProt P47871). In words: Agonist activity at human glucagon receptor expressed in HEK293 cells assessed as stimulation of cAMP levels incubated for 6 hrs by multiple response element/cAMP response element (MRE/CRE)-driven reporter gene assay. It counts as functional, cell-based. Put shortly:
(§1)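 HEK293 cells transiently cotransfected with human GLP-2 receptor or glucagon receptor expression vector plus a luciferase reporter carrying three copies of multiple response element and one cAMP response element. Luciferase activity at different compound concentrations was expressed relative to the respective native peptide (GLP-2 or glucagon, 100%). Mean ± SEM of triplicate experiments.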

Experiment [2] has as its target T1, Glucagon-like peptide 1 receptor (Rattus norvegicus) (UniProt P32301).
T1 sequence (whole entry): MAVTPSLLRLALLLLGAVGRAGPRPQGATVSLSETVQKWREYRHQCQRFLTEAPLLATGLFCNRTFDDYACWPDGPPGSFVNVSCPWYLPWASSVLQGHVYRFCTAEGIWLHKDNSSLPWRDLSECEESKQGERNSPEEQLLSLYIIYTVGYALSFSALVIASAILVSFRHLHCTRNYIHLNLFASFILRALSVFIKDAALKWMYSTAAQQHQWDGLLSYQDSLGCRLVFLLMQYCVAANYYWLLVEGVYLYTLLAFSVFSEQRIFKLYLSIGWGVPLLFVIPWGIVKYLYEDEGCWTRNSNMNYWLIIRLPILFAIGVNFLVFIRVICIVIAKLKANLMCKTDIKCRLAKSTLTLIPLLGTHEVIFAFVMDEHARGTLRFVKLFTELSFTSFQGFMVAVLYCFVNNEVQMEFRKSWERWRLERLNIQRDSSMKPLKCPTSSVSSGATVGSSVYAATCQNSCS
The experiment can be described thus: Inhibition of [125I]GLP1 (7-36) amide binding to rat GLP1R expressed in HEK293 cells relative to untreated control. It is filed as cell-based. On the set-up: concentration or dose not given beside the values. The settings on record: concentration not given here. The essentials: (§2)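 Membranes (17 μg protein) from HEK293 cells stably expressing rat GLP-1R were preincubated 5 h at 4 °C with FlashBlue beads (150 μg). Then 40 pM [125I]GLP-1(7−36) amide or [125I]Exendin(9−39) was added with aprotinin 2 μg/mL, leupeptin 100 μM and test compound at varied concentrations. Incubated overnight at 4 °C, then bound radioactivity counted. Mean ± SEM of two independent experiments.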

Experiment [3] addresses T2, Glucagon-like peptide 2 receptor (Homo sapiens) (UniProt O95838).
T2 sequence (whole entry): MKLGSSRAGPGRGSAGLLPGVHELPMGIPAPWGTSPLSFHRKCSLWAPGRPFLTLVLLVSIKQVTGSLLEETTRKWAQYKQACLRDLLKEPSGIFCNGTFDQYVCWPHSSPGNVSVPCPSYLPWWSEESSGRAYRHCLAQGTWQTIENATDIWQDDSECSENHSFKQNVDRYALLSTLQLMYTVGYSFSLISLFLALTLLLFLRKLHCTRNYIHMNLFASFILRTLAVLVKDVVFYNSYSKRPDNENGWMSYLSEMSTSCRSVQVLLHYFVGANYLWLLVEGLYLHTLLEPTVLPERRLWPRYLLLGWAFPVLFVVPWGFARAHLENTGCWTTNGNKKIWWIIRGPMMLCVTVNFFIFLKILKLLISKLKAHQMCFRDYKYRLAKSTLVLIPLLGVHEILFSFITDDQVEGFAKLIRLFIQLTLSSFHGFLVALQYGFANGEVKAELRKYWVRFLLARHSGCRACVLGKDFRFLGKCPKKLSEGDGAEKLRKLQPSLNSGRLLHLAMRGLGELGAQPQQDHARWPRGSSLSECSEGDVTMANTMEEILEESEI
In words: Agonist activity at human GLP2R expressed in HEK293 cells assessed as stimulation of cAMP levels incubated for 6 hrs by multiple response element/cAMP response element (MRE/CRE)-driven reporter gene assay. It counts as functional, cell-based. Put shortly: as §1
In general terms: cAMP levels reflect the balance of adenylyl cyclase and phosphodiesterase activity.

The target of experiment [4] is T1, Glucagon-like peptide 1 receptor (Rattus norvegicus). The experiment can be described thus: Agonist activity at rat GLP1R expressed in HEK293 cells assessed as stimulation of cAMP levels incubated for 6 hrs by multiple response element/cAMP response element (MRE/CRE)-driven reporter gene assay relative to 10 nM GLP1. It counts as functional, cell-based. The essentials: (§3)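 Stable HEK293 line co-expressing rat GLP-1R (pCMV-Tag2B) and a luciferase reporter with 3× MRE plus 1× CRE, seeded at 40000 cells/well and cultured overnight. Compounds in DMSO or GLP-1(7−37) were added for 6 h, then cells were lysed and luciferase read (Steady-Glo). The 10 nM GLP-1 maximum was taken as 100%. Mean ± SEM of two independent experiments; some values come from a single run.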

Experiment [5] has the same target. In words: Inhibition of [125I]Exendin (9-39) binding to rat GLP1R expressed in HEK293 cells. It is filed as cell-based. On the set-up: concentration or dose not given beside the values. The settings on record: concentration not given here. Put shortly:
as §2

The target in experiment [6] is T3, Glucagon-like peptide 1 receptor (Rattus norvegicus, UniProt P32301).
T3 sequence (P32301 whole entry): T1 sequence (whole entry)
In words: Inhibition of [125I]GLP1 (7-36) amide binding to rat GLP1R expressed in HEK293 cells. It is filed as cell-based. Put shortly: as §2

Experiment [7] concerns the target T3, Glucagon-like peptide 1 receptor. In words: Agonist activity at rat GLP1R expressed in HEK293 cells assessed as stimulation of cAMP levels incubated for 6 hrs by multiple response element/cAMP response element (MRE/CRE)-driven reporter gene assay. It is filed as functional, cell-based. Put shortly: as §3

The source made the active and inactive calls. The rule behind the calls is not given here.

Chain of Glucagon receptor (Homo sapiens) (P47871 whole entry): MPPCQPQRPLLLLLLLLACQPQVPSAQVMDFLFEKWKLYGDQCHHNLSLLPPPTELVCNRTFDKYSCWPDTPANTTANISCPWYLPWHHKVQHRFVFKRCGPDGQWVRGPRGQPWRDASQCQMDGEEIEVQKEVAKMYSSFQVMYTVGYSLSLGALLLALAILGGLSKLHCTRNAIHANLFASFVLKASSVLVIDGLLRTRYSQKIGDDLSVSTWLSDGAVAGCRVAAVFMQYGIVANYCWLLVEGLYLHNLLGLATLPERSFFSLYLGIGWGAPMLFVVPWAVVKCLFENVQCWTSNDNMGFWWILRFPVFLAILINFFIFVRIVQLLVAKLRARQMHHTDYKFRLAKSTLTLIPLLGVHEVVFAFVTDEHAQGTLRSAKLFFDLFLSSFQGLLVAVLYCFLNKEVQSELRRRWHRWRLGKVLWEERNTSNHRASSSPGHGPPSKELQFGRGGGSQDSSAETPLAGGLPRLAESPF

With GLUCAGON, the result in experiment [1] was Active.

A word on the inhibition: it is the percentage by which the read-out fell short of the control. Usually IC50 stands for the concentration that gives 50% inhibition. Broadly, the EC50 is the concentration needed to bring the measured effect to its halfway point. Turning to `CC[C@H](C)[C@H](NC(=O)[C@H](Cc1ccccc1)NC(=O)[C@H](CCC(=O)O)NC(=O)[C@H](CCCCN)NC(=O)[C@H](C)NC(=O)[C@H](C)NC(=O)[C@H](CCC(N)=O)NC(=O)CNC(=O)[C@H](CCC(=O)O)NC(=O)[C@H](CC(C)C)NC(=O)[C@H](Cc1ccc(O)cc1)NC(=O)[C@H](CO)NC(=O)[C@H](CO)NC(=O)[C@@H](NC(=O)[C@H](CC(=O)O)NC(=O)[C@H](CO)NC(=O)[C@@H](NC(=O)[C@H](Cc1ccccc1)NC(=O)[C@@H](NC(=O)CNC(=O)[C@H](CCC(=O)O)NC(=O)[C@H](C)NC(=O)[C@H](Cc1cnc[nH]1)NC(=O)[C@H](CCCNC(=N)N)NC(=O)[C@H](CCC(=O)O)NC(=O)[C@H](Cc1ccccc1)NC(=O)[C@H](CCC(=O)O)NC(=O)[C@H](CC(=O)O)NC(=O)[C@@H](N)Cc1cnc[nH]1)[C@@H](C)O)[C@@H](C)O)C(C)C)C(=O)N[C@@H](C)C(=O)N[C@@H](Cc1c[nH]c2ccccc12)C(=O)N[C@@H](CC(C)C)C(=O)N[C@H](C(=O)N[C@@H](CCCCN)C(=O)NCC(=O)N[C@@H](CCCNC(=N)N)C(=O)NCC(=O)O)C(C)C`, the values for the inhibition in experiment [2] and in experiment [5] were 100% and 97%, respectively. Also, the outcome in experiment [3] was inactive. Moreover, in experiment [4], the Efficacy was 100%. Besides, the IC50 in experiment [6] was 0.001 µM. Moreover, the EC50 in experiment [7] turned out to be 0.09 nM.

Regarding `CC[C@H](C)[C@H](NC(=O)[C@H](Cc1ccccc1)NC(=O)[C@H](CC(=O)O)NC(=O)[C@H](CCCNC(=N)N)NC(=O)[C@H](C)NC(=O)[C@H](C)NC(=O)[C@H](CC(C)C)NC(=O)[C@H](CC(N)=O)NC(=O)[C@H](CC(=O)O)NC(=O)[C@H](CC(C)C)NC(=O)[C@@H](NC(=O)[C@@H](NC(=O)[C@H](CC(N)=O)NC(=O)[C@H](CCSC)NC(=O)[C@H](CCC(=O)O)NC(=O)[C@H](CC(=O)O)NC(=O)[C@H](CO)NC(=O)[C@H](Cc1ccccc1)NC(=O)[C@H](CO)NC(=O)CNC(=O)[C@H](CC(=O)O)NC(=O)[C@H](C)NC(=O)[C@@H](N)Cc1cnc[nH]1)[C@@H](C)O)[C@@H](C)CC)C(=O)N[C@@H](CC(N)=O)C(=O)N[C@@H](Cc1c[nH]c2ccccc12)C(=O)N[C@@H](CC(C)C)C(=O)N[C@H](C(=O)N[C@@H](CCC(N)=O)C(=O)N[C@H](C(=O)N[C@@H](CCCCN)C(=O)N[C@H](C(=O)N[C@H](C(=O)N[C@@H](CC(=O)O)C(=O)N[C@@H](CCCNC(=N)N)C(=O)O)[C@@H](C)O)[C@@H](C)CC)[C@@H](C)O)[C@@H](C)CC`, the outcome in experiment [3] was Active.

Regarding `CC(C)(C)OC(=O)Nc1ccc(C(=O)N[C@]2(C(=O)O)[C@H](c3cccc(OCc4ccccc4)c3)[C@@](NC(=O)c3ccc(NC(=O)OC(C)(C)C)cc3)(C(=O)O)[C@@H]2c2cccc(OCc3ccccc3)c2)cc1`, the inhibition in experiment [2] and in experiment [5] was under 15% throughout. In addition, in experiment [4], the Efficacy was under 15%. Also, the IC50 in experiment [6] was over 20 µM. The EC50 in experiment [7] was over 20000 nM.

Regarding `COc1cc([C@H]2[C@](NC(=O)c3ccc(NC(=O)OC(C)(C)C)cc3)(C(=O)OC)[C@@H](c3ccc(OC(=O)c4cccs4)c(OC)c3)[C@]2(NC(=O)c2ccc(NC(=O)OC(C)(C)C)cc2)C(=O)OC)ccc1OC(=O)c1cccs1`, the inhibition in experiment [2] and in experiment [5] was under 15% in each case. The Efficacy in experiment [4] is under 15%. Moreover, in experiment [6], the IC50 was over 20 µM. Also, the EC50 in experiment [7] was over 20000 nM.

Turning to `CCOC(=O)CNC(=O)Nc1ccc(C(=O)N[C@]2(C(=O)O)[C@H](c3ccc(OC(=O)c4cccs4)c(OC)c3)[C@@](NC(=O)c3ccc(NC(=O)NCC(=O)OCC)cc3)(C(=O)O)[C@@H]2c2ccc(OC(=O)c3cccs3)c(OC)c2)cc1`, the figures for the inhibition in experiment [2] and in experiment [5] were 43.8% and 37.9%, respectively. Also, the Efficacy in experiment [4] came to 33.7%. Moreover, the IC50 in experiment [6] was determined as 4.3 µM. Also, the EC50 in experiment [7] came out at 4500 nM.

In the case of `COc1cc([C@H]2[C@](NC(=O)c3ccc(NC(=O)OC(C)(C)C)cc3)(C(=O)O)[C@@H](c3ccc(OC(=O)c4cccs4)c(OC)c3)[C@@]2(NC(=O)c2ccc(NC(=O)OC(C)(C)C)cc2)C(=O)O)ccc1OC(=O)c1cccs1`, the results for the inhibition in experiment [2] and in experiment [5] were 64.7% and 55.9%, respectively. The Efficacy in experiment [4] is under 15%. In experiment [6], this compound returned an IC50 of 3.6 µM. The EC50 in experiment [7] is over 20000 nM.

Take `COc1cc([C@H]2[C@](NC(=O)c3ccc(NC(=O)C4CCCC4)cc3)(C(=O)O)[C@@H](c3ccc(OC(=O)c4cccs4)c(OC)c3)[C@@]2(NC(=O)c2ccc(NC(=O)C3CCCC3)cc2)C(=O)O)ccc1OC(=O)c1cccs1`: the inhibition in experiment [2] was determined as 39.3%; in experiment [5], 37.9%. For the same compound, in experiment [4], the Efficacy stood at 35.9%. The IC50 in experiment [6] was 0.3 µM. Besides, the EC50 in experiment [7] came to 657 nM.

`COc1cc([C@H]2[C@](NC(=O)c3ccc(NC(=O)OC(C)(C)C)cc3)(C(=O)O)[C@@H](c3ccc(OC(=O)C45CC6CC(CC(C6)C4)C5)c(OC)c3)[C@]2(NC(=O)c2ccc(NC(=O)OC(C)(C)C)cc2)C(=O)O)ccc1OC(=O)C12CC3CC(CC(C3)C1)C2`: the inhibition in experiment [2] was 75.8%; in experiment [5], 63.5%. In addition, the Efficacy in experiment [4] is 86%. In experiment [6], this compound returned an IC50 of 3.6 µM. In addition, in experiment [7], the EC50 worked out at 2150 nM.

On to `CCCC(=O)Oc1ccc([C@H]2[C@](NC(=O)c3ccc(NC(=O)OC(C)(C)C)cc3)(C(=O)O)[C@@H](c3ccc(OC(=O)CCC)c(OC)c3)[C@]2(NC(=O)c2ccc(NC(=O)OC(C)(C)C)cc2)C(=O)O)cc1OC`, for which the inhibition in experiment [2] is 65.1%; in experiment [5], 53.8%. Also, the Efficacy in experiment [4] amounted to 86%. The IC50 in experiment [6] is 7.5 µM. The EC50 in experiment [7] stood at 3330 nM.

`COc1cc([C@H]2[C@](NC(=O)c3ccc(NC(=S)Nc4cccc5ccccc45)cc3)(C(=O)O)[C@@H](c3ccc(OC(=O)c4cccs4)c(OC)c3)[C@]2(NC(=O)c2ccc(NC(=S)Nc3cccc4ccccc34)cc2)C(=O)O)ccc1OC(=O)c1cccs1`: the results for the inhibition in experiment [2] and in experiment [5] were 57.4% and 52.3%, respectively. Also, the Efficacy in experiment [4] stood at 29.8%. The compound also displayed an IC50 in experiment [6] of 3 µM. Also, in experiment [7], the EC50 was 2120 nM.

On to `COc1cc([C@H]2[C@](NC(=O)c3ccc(NC(=O)OC(C)(C)C)cc3)(C(=O)O)[C@@H](c3ccc(OC(=O)C(C)C)c(OC)c3)[C@]2(NC(=O)c2ccc(NC(=O)OC(C)(C)C)cc2)C(=O)O)ccc1OC(=O)C(C)C`, for which the inhibition in experiment [2] turned out to be 47.2%; in experiment [5], 34.8%. The Efficacy in experiment [4] came to 65%. The compound also yielded an IC50 in experiment [6] of 7.5 µM. Further, the EC50 in experiment [7] was 1380 nM.

With `COc1cc([C@H]2C[C@]2(NC(=O)c2ccc(NC(=O)OC(C)(C)C)cc2)C(=O)O)ccc1OC(=O)c1cccs1`, the inhibition in experiment [2] and in experiment [5] was under 15% each time. Besides, in experiment [4], the Efficacy is under 15%. For the same compound, in experiment [6], the IC50 was over 20 µM. In experiment [7], the EC50 is over 20000 nM.
